≈ marks a conversion by molar mass, not a printed value. Calls of active or inactive are those of the source.
Legend:
Mus musculus [1] = assay: Toxicity in C57BL6 mouse eye assessed as effect on wound closure at 3 mg/ml applied topically 5 times/day for 4 days by slit lamp biomicroscopy; assay type: organism-based; conditions: in vivo, topical_or_ocular, 96 h
Staphylococcus aureus [2] = assay: Antimicrobial activity against multidrug resistant Staphylococcus aureus isolates by broth macrodilution method; assay type: functional
[3] = Selectivity index, ratio of HC50 for induction of hemolysis in New Zealand white rabbit RBC to MIC for Bacillus cereus ATCC 11778
[4] = Retention time of the compound; assay type: physicochemical
Procedure, shortened: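 Reverse-phase HPLC of 20 μL injections of a 10 μg/mL sample at 1 mL/min. Gradient: 5−55% ACN over 5 min, then 55−95% over 15 min.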

[5] = Selectivity index, ratio of HC50 for induction of hemolysis in New Zealand white rabbit RBC to MIC for Staphylococcus aureus DM4001
Staphylococcus aureus [6] = assay: Antimicrobial activity against Staphylococcus aureus ATCC 29213 in presence of 4% BSA by broth macrodilution method; assay type: functional
Procedure, shortened: (§1)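 MIC by CLSI broth macrodilution in Mueller Hinton broth, with BSA added to the bacterial suspension at a final 4% w/v. Inoculum was made by direct colony suspension from an 18−20 h tryptic soy agar plate.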

Staphylococcus aureus [7] = assay: Antimicrobial activity against Staphylococcus aureus ATCC 29213 in absence of 4% BSA by broth macrodilution method; assay type: functional
Procedure, shortened: (§2)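 Broth macrodilution MIC in Mueller Hinton broth following CLSI guidelines. Inoculum was prepared by direct colony suspension from an 18−20 h tryptic soy agar plate.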

Corynebacterium jeikeium = assay: Antimicrobial activity against Corynebacterium jeikeium isolates by broth macrodilution method; assay type: functional
Staphylococcus aureus [8] = assay: Antimicrobial activity against methicillin resistant Staphylococcus aureus DM09809R by broth macrodilution method; assay type: functional; procedure, shortened: as §2
Mus musculus [9] = assay: Toxicity in C57BL6 mouse eye assessed as induction of toxicity related clinical signs at 3 mg/ml applied topically 5 times/day for 4 days; assay type: organism-based; conditions: in vivo, topical_or_ocular, 96 h
Procedure, shortened: (§3)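 Three healthy wild-type C57BL6 mice (6−8 weeks) per treatment received 0.5, 1 or 3 mg/mL compound in 10 mM PBS. Applied topically to the eye 5 times/day for 4 days. Corneal clarity checked daily through day 4 by slit-lamp biomicroscopy; histological sections also inspected.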

Staphylococcus aureus [10] = assay: Antimicrobial activity against methicillin resistant Staphylococcus aureus isolates by broth macrodilution method; assay type: functional
Staphylococcus aureus [11] = assay: Antimicrobial activity against teicoplanin intermediate resistant Staphylococcus aureus isolates by broth macrodilution method; assay type: functional
Staphylococcus aureus [12] = assay: Antimicrobial activity against methicillin sensitive Staphylococcus aureus isolates by broth macrodilution method; assay type: functional
Listeria monocytogenes = assay: Antimicrobial activity against Listeria monocytogenes isolates by broth macrodilution method; assay type: functional
Staphylococcus aureus [13] = assay: Antimicrobial activity against Staphylococcus aureus ATCC 29213 infected in mouse cornea infection model assessed as reduction in viable bacterial count at 0.3% solution applied topically 5 times/day dosed 1 day after infection relative to control; assay type: functional
Procedure, shortened: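 Mouse cornea given three superficial 1 mm scratches on one eye under ketamine/xylazine, then 10 μL of S. aureus ATCC 29213 suspension (1 × 10^8 CFU/mL in USP phosphate buffer) applied topically. Treated topically 5 times/day from day 1 postinfection; PBS negative control; 4 mice/group killed on days 1, 2 and 3. Corneas homogenized in 0.9% NaCl with 0.25% BSA, plated in duplicate on TSA (48 h, 35 °C); log10 CFU/cornea.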

[14] = tested on: Staphylococcus epidermidis; assay: Antimicrobial activity against Staphylococcus epidermidis isolates by broth macrodilution method; assay type: functional
[15] = Induction of hemolysis in New Zealand white rabbit RBC after 1 hr; assay type: cell-based, Oryctolagus cuniculus, Erythrocyte; conditions: New Zealand white, red blood cells (RBC)
Procedure, shortened: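 Fresh red blood cells isolated from New Zealand white rabbits. Lysis measured over a compound concentration series; HC50 taken as the concentration lysing 50% of RBCs.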

Staphylococcus aureus [16] = assay: Antimicrobial activity against methicillin resistant Staphylococcus aureus DM21455 in presence of 4% BSA by broth macrodilution method; assay type: functional; procedure, shortened: as §1
Mus musculus [17] = assay: Toxicity in C57BL6 mouse eye assessed as effect on corneal clarity at 3 mg/ml applied topically 5 times/day for 4 days by slit lamp biomicroscopy; assay type: organism-based, Cornea; conditions: in vivo, topical_or_ocular, 96 h; procedure, shortened: as §3
Mus musculus [18] = assay: Toxicity in C57BL6 mouse eye assessed as inflammatory response at 3 mg/ml applied topically 5 times/day for 4 days by slit lamp biomicroscopy; assay type: organism-based; conditions: in vivo, topical_or_ocular, 96 h; procedure, shortened: as §3
[19] = Selectivity index, ratio of HC50 for induction of hemolysis in New Zealand white rabbit RBC to MIC for Staphylococcus aureus DM09809R
Staphylococcus aureus [20] = assay: Antimicrobial activity against Staphylococcus aureus ATCC 29213 at 0.5 times MIC measured after 17 passages by multistep passage drug resistance selection study relative to wild type Staphylococcus aureus ATCC 29213 before passage; assay type: functional
Procedure, shortened: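 Multipassage selection in S. aureus ATCC29213 across an eight-concentration dilution series. Growth was read after 20−22 h. Bacteria growing at 0.5 × MIC were repassaged into a fresh series, 17 passages in total. Resistance was defined as a more than 4-fold rise over the initial MIC.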

Staphylococcus aureus [21] = assay: Antimicrobial activity against Staphylococcus aureus DM4001 by broth macrodilution method; assay type: functional; procedure, shortened: as §2
Lipid bilayer [22] = assay: Induction of vesicle leakage in DOPE/DOPG large unilamellar vesicles assessed as calcein release at 1/32 compound to lipid ratio by fluorescence assay; assay type: functional
Procedure, shortened: (§4)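 100 nm LUVs (DOPE/DOPG 75/25 or DOPC) made by film hydration in 80 mM calcein, 50 mM HEPES, 100 mM NaCl, 0.3 mM EDTA, pH 7.4. Then 7 freeze–thaw cycles, 15 extrusions and Sephadex G-50 clean-up. Compound added from DMF (<0.2%) at 50 μM final phospholipid. Fluorescence read at ex 490/em 520 nm for 30 min; 0.1% Triton X-100 set 100% lysis; three independent experiments.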

Streptococcus = assay: Antimicrobial activity against Streptococcus isolates by broth macrodilution method; assay type: functional
[23] = Selectivity index, ratio of HC50 for induction of hemolysis in New Zealand white rabbit RBC to MIC for Staphylococcus aureus DM21455
Bacillus cereus = assay: Antimicrobial activity against Bacillus cereus ATCC 11778 by broth macrodilution method; assay type: functional
Procedure, shortened: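 CLSI broth macrodilution in Mueller Hinton broth. Inoculum was made by direct colony suspension from colonies on an 18−20 h tryptic soy agar plate. The value is the MIC.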

Lipid bilayer [24] = assay: Induction of vesicle leakage in DOPC large unilamellar vesicles assessed as calcein release at 1/64 compound to lipid ratio by fluorescence assay
Lipid bilayer [25] = assay: Induction of vesicle leakage in DOPC large unilamellar vesicles assessed as calcein release at 1/16 compound to lipid ratio by fluorescence assay; assay type: functional; procedure, shortened: as §4
Lipid bilayer [26] = assay: Induction of vesicle leakage in DOPE/DOPG large unilamellar vesicles assessed as calcein release at 1/16 compound to lipid ratio by fluorescence assay; assay type: functional; procedure, shortened: as §4
Lipid bilayer [27] = assay: Induction of vesicle leakage in DOPE/DOPG large unilamellar vesicles assessed as calcein release at 1/64 compound to lipid ratio by fluorescence assay; assay type: functional; procedure, shortened: as §4
Staphylococcus aureus [28] = assay: Antimicrobial activity against methicillin resistant Staphylococcus aureus DM21455 by broth macrodilution method; assay type: functional; procedure, shortened: as §2
Staphylococcus aureus [29] = assay: Antimicrobial activity against vancomycin-intermediate sensitive Staphylococcus aureus isolates by broth macrodilution method; assay type: functional
Staphylococcus aureus [30] = assay: Antimicrobial activity against Staphylococcus aureus ATCC 29213 by broth macrodilution method; assay type: functional; procedure, shortened: as §2
Staphylococcus aureus [31] = assay: Antimicrobial activity against methicillin resistant Staphylococcus aureus DM21455 in absence of 4% BSA by broth macrodilution method; assay type: functional; procedure, shortened: as §2
Enterococcus [32] = assay: Antimicrobial activity against vancomycin-sensitive Enterococcus isolates by broth macrodilution method; assay type: functional
Enterococcus [33] = assay: Antimicrobial activity against vancomycin-resistant Enterococcus isolates by broth macrodilution method; assay type: functional
Staphylococcus aureus [34] = assay: Antimicrobial activity against epidemic methicillin resistant Staphylococcus aureus isolates by broth macrodilution method; assay type: functional

For COC(=O)C(CCCNC(=N)N)NC(=O)C(CCCNC(=N)N)NC(=O)COc1cc2oc3cc(OCC(=O)NC(CCCNC(=N)N)C(=O)NC(CCCNC(=N)N)C(=O)OC)c(OC)c(CC=C(C)C)c3c(=O)c2c(O)c1CC=C(C)C (stereo not drawn), the Activity (Mus musculus [1]) was “Non-toxic”, the MIC (Staphylococcus aureus [2]) was 2 µg/mL (≈ 1.7 µM) and the Selectivity Index [3] was 92. The Retention_time [4] was 6.49 min, the Selectivity Index [5] was 92 and the MIC (Staphylococcus aureus [6]) was 12.5 µg/mL. The MIC (Staphylococcus aureus [7]) was 3.12 µg/mL (≈ 2.65 µM), the MIC (Corynebacterium jeikeium) was 2 µg/mL (≈ 1.7 µM) and the MIC (Staphylococcus aureus [8]) was 3 µg/mL (≈ 2.54 µM). The Activity (Mus musculus [9]) was “Non-toxic”, the MIC (Staphylococcus aureus [10]) was 2 µg/mL (≈ 1.7 µM) and the MIC (Staphylococcus aureus [11]) was 2 µg/mL (≈ 1.7 µM). For the same compound, the MIC (Staphylococcus aureus [12]) was 2 µg/mL (≈ 1.7 µM), the MIC (Listeria monocytogenes) was 2 µg/mL (≈ 1.7 µM) and the “inhibition (INH)” value (Staphylococcus aureus [13]) was 99.9%. It also gave an MIC [14] of 2 µg/mL (≈ 1.7 µM), an HC50 at 1 h [15] of 277 µg/mL and an MIC (Staphylococcus aureus [16]) of 12.5 µg/mL. The Activity (Mus musculus [17]) was “Non-toxic”, the Activity (Mus musculus [18]) was “Non-toxic” and the Selectivity Index [19] was 92. The Activity (Staphylococcus aureus [20]) was “Active”, the MIC (Staphylococcus aureus [21]) was 0.5 µg/mL (≈ 0.424 µM) and the Activity (Lipid bilayer [22]) was 67.9%. It also gave an MIC (Streptococcus) of 2 µg/mL (≈ 1.7 µM), a Selectivity Index [23] of 92 and an MIC (Bacillus cereus) of 3 µg/mL (≈ 2.54 µM). It also gave an Activity (Lipid bilayer [24]) of less than 15%, an Activity (Lipid bilayer [25]) of less than 15% and an Activity (Lipid bilayer [26]) of 99.2%. For the same compound, the Activity (Lipid bilayer [27]) was 24.6%, the MIC (Staphylococcus aureus [28]) was 2 µg/mL (≈ 1.7 µM) and the MIC (Staphylococcus aureus [29]) was 2 µg/mL (≈ 1.7 µM). The MIC (Staphylococcus aureus [30]) was 2 µg/mL (≈ 1.7 µM), the MIC (Staphylococcus aureus [31]) was 1.56 µg/mL (≈ 1.32 µM) and the MIC (Enterococcus [32]) was 2 µg/mL (≈ 1.7 µM). It also gave an MIC (Enterococcus [33]) of 1 µg/mL (≈ 0.848 µM) and an MIC (Staphylococcus aureus [34]) of 2 µg/mL (≈ 1.7 µM).
